From ChEMBL document CHEMBL1131482 (J Med Chem, 1998)

Key:
Mus musculus [1] = species on record: Mus musculus; assay: Analgesic efficacy is expressed as percentage of that morphine, done on mouse.; type: functional
Mus musculus [2] = assay: Licking latency was measured before treatment (at dose=15 mg/kg) by using mouse hot plate test; type: functional
How it was run: (§1)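 Male Swiss-Webster mice (22-28 g), 23 ± 1 °C, 12-h light/dark cycle, food and water ad libitum. Hot plate at 52.5 ± 0.1 °C with licking latency as read-out and 45 s cutoff. Mice with pre-drug latency below 12 or over 18 s were rejected. Compounds given sc, 5-12 mice per test. Significance was assessed by Dunnett's two-tailed test, P < 0.05.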

Mus musculus [3] = assay: Licking latency was measured after 15 min treatment (at dose=25 mg/kg) by using mouse hot plate test; type: functional; how it was run: as §1
Mus musculus [4] = assay: Licking latency was measured after 15 min treatment (at dose=15 mg/kg) by using mouse hot plate test; type: functional; how it was run: as §1
Mus musculus [5] = assay: MAD: minimal dose able to induce a statistically significant increase of the pain threshold, done on mouse; sc; type: functional
How it was run: (§2)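 Mouse hot plate test (52.5 ± 0.1 °C, 45 s cutoff) after sc dosing, in male Swiss-Webster mice. The value is the lowest dose giving a statistically significant rise in pain threshold. Dunnett's two-tailed test compared treated mice at maximum reaction time with pretest time, P < 0.05.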

Mus musculus [6] = assay: Licking latency was measured before treatment (at dose=25 mg/kg) by using mouse hot plate test; type: functional; how it was run: as §1
Mus musculus [7] = assay: Licking latency was measured after 30 min treatment (at dose=15 mg/kg) by using mouse hot plate test; type: functional; how it was run: as §1
Mus musculus [8] = assay: Licking latency was measured after 30 min treatment (at dose=25 mg/kg) by using mouse hot plate test; type: functional; how it was run: as §1
Mus musculus [9] = assay: Licking latency was measured after 45 min treatment (at dose=25 mg/kg) by using mouse hot plate test; type: functional; how it was run: as §1
Mus musculus [10] = assay: Licking latency was measured after 45 min treatment (at dose=15 mg/kg) by using mouse hot plate test; type: functional; how it was run: as §1
Mus musculus [11] = species on record: Mus musculus; assay: Analgesic efficacy is expressed as percentage of that epibatidine, done on mouse.; type: functional
Mus musculus [12] = assay: MNTD:Maximal nontoxic dose of the compound, done on mouse; sc; type: functional
How it was run: (§3)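 Male Swiss-Webster mice dosed sc. The value is the highest dose causing no visible behavioural change (tremors, convulsions, hypomotility etc.), so that treated mice could not be told apart from untreated ones. Behaviour was scored by the Irwin method in groups of at least 10 animals.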

Mus musculus [13] = assay: Licking latency was measured after 45 min treatment (at dose=1 mg/kg) by using mouse hot plate test; type: functional; how it was run: as §1
Mus musculus [14] = assay: Licking latency was measured after 45 min treatment (at dose=20 mg/kg) by using mouse hot plate test; type: functional; how it was run: as §1
Mus musculus [15] = assay: Licking latency was measured before treatment (at dose=10 mg/kg) by using mouse hot plate test; type: functional; how it was run: as §1
Mus musculus [16] = assay: Licking latency was measured after 15 min treatment (at dose=1 mg/kg) by using mouse hot plate test; type: functional; how it was run: as §1
IMR-32 [17] = assay: Cholinergic interactions was measured with FLIPR device on IMR-32 cells of human neuroblastoma clonal line, given as effective dose; type: functional, cell-based
How it was run: (§4)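 Cells were plated on poly(ethylenimine)-coated plates and used about 72 h later. Loading was Fluo-3 AM for 1 h at 37 °C, followed by washes in Hepes-salts buffer, pH 7.4. FLIPR recorded Ca2+ fluorescence over 5 min after agonist addition. Responses were normalized to 100 µM nicotine (100%) and unloaded cells (0%), and EC50 and intrinsic activity were derived from concentration-response curves.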

K177 cell line [18] = assay: Cholinergic interactions was measured with FLIPR device on […] cells and given as Intrinsic activity; type: functional, Homo sapiens; how it was run: as §4
Mus musculus [19] = assay: Licking latency was measured after 15 min treatment (at dose=10 mg/kg) by using mouse hot plate test; type: functional; how it was run: as §1
TE-671 [20] = assay: Cholinergic interactions was measured with FLIPR device on TE671 cells and given as Intrinsic activity; type: functional, Homo sapiens; how it was run: as §4
Mus musculus [21] = assay: Licking latency was measured after 45 min treatment (at dose=5 mg/kg) by using mouse hot plate test; type: functional; how it was run: as §1
Mus musculus [22] = assay: Licking latency was measured after 30 min treatment (at dose=20 mg/kg) by using mouse hot plate test; type: functional; how it was run: as §1
Mus musculus [23] = assay: Licking latency was measured before treatment (at dose=1 mg/kg) by using mouse hot plate test; type: functional; how it was run: as §1
Mus musculus [24] = assay: Licking latency was measured after 30 min treatment (at dose=10 mg/kg) by using mouse hot plate test; type: functional; how it was run: as §1
TE-671 [25] = assay: Cholinergic interactions was measured with FLIPR device on TE671 cells and given as Effective dose; type: functional, cell-based; settings: Homo sapiens; how it was run: as §4
[26] = target: Neuronal acetylcholine receptor; alpha4/beta2 (Rattus norvegicus, UniProt P09483+P12390); assay: Cholinergic interactions was measured as displaced [3H][…] from Nicotinic acetylcholine receptor alpha4-beta2 in rat brain membranes; type: cell membranes
Chain of Neuronal acetylcholine receptor; alpha4/beta2 (P09483 whole entry): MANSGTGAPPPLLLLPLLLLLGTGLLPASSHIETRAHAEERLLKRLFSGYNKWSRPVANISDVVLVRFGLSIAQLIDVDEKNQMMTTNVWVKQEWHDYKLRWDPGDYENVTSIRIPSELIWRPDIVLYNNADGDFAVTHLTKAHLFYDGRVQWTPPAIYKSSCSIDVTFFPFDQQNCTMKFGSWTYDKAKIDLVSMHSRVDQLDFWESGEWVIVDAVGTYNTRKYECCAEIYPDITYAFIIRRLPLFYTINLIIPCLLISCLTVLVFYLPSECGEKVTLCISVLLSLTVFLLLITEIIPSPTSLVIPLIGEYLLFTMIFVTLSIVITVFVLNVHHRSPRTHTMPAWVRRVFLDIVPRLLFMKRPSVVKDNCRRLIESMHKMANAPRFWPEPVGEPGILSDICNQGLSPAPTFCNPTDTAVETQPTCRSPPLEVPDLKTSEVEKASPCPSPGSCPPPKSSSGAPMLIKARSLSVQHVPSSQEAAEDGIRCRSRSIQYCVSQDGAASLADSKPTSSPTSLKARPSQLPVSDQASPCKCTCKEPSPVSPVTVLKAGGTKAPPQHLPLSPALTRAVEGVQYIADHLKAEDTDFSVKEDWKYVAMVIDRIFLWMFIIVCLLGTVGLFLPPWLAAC
Chain of Neuronal acetylcholine receptor; alpha4/beta2 (P12390 whole entry): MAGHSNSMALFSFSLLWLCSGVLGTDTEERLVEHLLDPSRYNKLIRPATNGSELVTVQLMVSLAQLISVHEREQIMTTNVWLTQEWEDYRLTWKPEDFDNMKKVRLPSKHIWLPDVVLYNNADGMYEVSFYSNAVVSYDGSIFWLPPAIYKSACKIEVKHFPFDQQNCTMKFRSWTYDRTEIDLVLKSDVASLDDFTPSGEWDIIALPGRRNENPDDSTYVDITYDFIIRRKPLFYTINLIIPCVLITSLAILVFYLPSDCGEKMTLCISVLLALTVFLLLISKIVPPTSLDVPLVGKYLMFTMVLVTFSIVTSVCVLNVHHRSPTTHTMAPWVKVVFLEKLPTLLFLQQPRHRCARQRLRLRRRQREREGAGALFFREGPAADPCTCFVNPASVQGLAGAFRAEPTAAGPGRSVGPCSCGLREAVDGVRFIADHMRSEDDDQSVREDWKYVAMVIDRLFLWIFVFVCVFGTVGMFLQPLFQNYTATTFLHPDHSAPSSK
How it was run: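 Rat cerebral cortical membranes were washed and resuspended in Tris-HCl 50 mM buffer, pH 7.4, then spun at 45000g. Samples held 150-200 µg protein and 0.7 nM [3H]-(-)-cytisine with varying modulator concentrations. Incubation was 75 min at 4 °C in triplicate. Nonspecific binding was defined with 10 µM (-)-nicotine.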

Mus musculus [27] = assay: Maximal nontoxic dose of the compound, done on mouse; sc; type: functional; how it was run: as §3
Mus musculus [28] = assay: Minimal dose able to induce a statistically significant increase of the pain threshold, done on mouse; sc; type: functional; how it was run: as §2
Mus musculus [29] = assay: Licking latency was measured after 30 min treatment (at dose=1 mg/kg) by using mouse hot plate test; type: functional; how it was run: as §1
Mus musculus [30] = assay: Licking latency was measured after 15 min treatment (at dose=5 mg/kg) by using mouse hot plate test; type: functional; how it was run: as §1
K177 cell line [31] = assay: Cholinergic interactions was measured with FLIPR device on […] cells and given as EC50.; type: functional, cell-based; settings: Homo sapiens; how it was run: as §4
Mus musculus [32] = assay: Licking latency was measured before treatment (at dose=5 mg/kg) by using mouse hot plate test; type: functional
How it was run: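 Male Swiss-Webster mice (22-28 g), 23 ± 1 °C, 12-h light/dark cycle. Hot plate at 52.5 ± 0.1 °C. Mice with pre-drug licking latency below 12 s or over 18 s were rejected. Cutoff 45 s. Compound given sc; latency read before dosing and at 15, 30 and 45 min. 5-12 mice per test.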

IMR-32 [33] = assay: Cholinergic interactions was measured with FLIPR device on cells of IMR-32 human neuroblastoma clonal line and given as Intrinsic activity; type: functional; how it was run: as §4
Mus musculus [34] = assay: Licking latency was measured after 30 min treatment (at dose=5 mg/kg) by using mouse hot plate test; type: functional; how it was run: as §1
Mus musculus [35] = assay: Licking latency was measured before treatment (at dose=20 mg/kg) by using mouse hot plate test; type: functional; how it was run: as §1

## Clc1cccc(N2CC3CCC(C2)N3)n1
Mus musculus [1]
  Analgesic efficacy compared to morphine: 116%
Mus musculus [2]
  Licking latency: 13.5 s
Mus musculus [3]
  Licking latency: 31.9 s
Mus musculus [4]
  Licking latency: 23.6 s
Mus musculus [5]
  MAD: 15 mg/kg
Mus musculus [6]
  Licking latency: 14.6 s
Mus musculus [7]
  Licking latency: 22.1 s
Mus musculus [8]
  Licking latency: 37 s
Mus musculus [9]
  Licking latency: 34.2 s
Mus musculus [10]
  Licking latency: 22 s
Mus musculus [11]
  Analgesic efficacy compared to epibatidine: 142%
Mus musculus [12]
  MNTD: 30 mg/kg

## Clc1ccc(N2CC3CCC(C2)N3)nn1
Mus musculus [1]
  Efficacy: 136%
Mus musculus [13]
  Licking latency: 21.5 s
Mus musculus [14]
  Licking latency: 33.8 s
Mus musculus [15]
  Licking latency: 14.2 s
Mus musculus [16]
  Licking latency: 21.5 s
IMR-32 [17]
  EC50: 12.2 µM
K177 cell line [18]
  Intrinsic activity: 164%
Mus musculus [19]
  Licking latency: 32.3 s
TE-671 [20]
  Intrinsic activity: 9.6%
Mus musculus [21]
  Licking latency: 26.5 s
Mus musculus [22]
  Licking latency: 39.8 s
Mus musculus [23]
  Licking latency: 13.5 s
Mus musculus [24]
  Licking latency: 38.3 s
TE-671 [25]
  EC50: > 1000 µM
[26]
  Ki: 4.1 µM
Mus musculus [27]
  MNTD: 30 mg/kg
Mus musculus [28]
  MAD: 1 mg/kg
Mus musculus [29]
  Licking latency: 25.6 s
Mus musculus [30]
  Licking latency: 27.8 s
K177 cell line [31]
  EC50: 24 µM
Mus musculus [32]
  Licking latency: 13.7 s
Mus musculus [11]
  Efficacy: 167%
IMR-32 [33]
  Intrinsic activity: 122.6%
Mus musculus [34]
  Licking latency: 28.5 s
Mus musculus [35]
  Licking latency: 14.3 s
